Drawing on ChEMBL document CHEMBL1268844, “Synthesis of novel 3-amino and 29-hydroxamic acid derivatives of glycyrrhetinic acid as selective 11β-hydroxysteroid dehydrogenase 2 inhibitors” (Bioorg Med Chem, 2010), this text covers IC50, Ratio and Activity for 20 compounds.

In test [1] the target is T1, 11-beta-hydroxysteroid dehydrogenase 1 (Homo sapiens, UniProt P28845). Nature of the test: Inhibition of human recombinant 11beta-HSD1 expressed in HEK293 cells assessed as conversion of [1,2-3H]-cortisone to cortisol by scintillation counting. The class given is cell-based.
Target sequence in this assay (P28845 whole entry): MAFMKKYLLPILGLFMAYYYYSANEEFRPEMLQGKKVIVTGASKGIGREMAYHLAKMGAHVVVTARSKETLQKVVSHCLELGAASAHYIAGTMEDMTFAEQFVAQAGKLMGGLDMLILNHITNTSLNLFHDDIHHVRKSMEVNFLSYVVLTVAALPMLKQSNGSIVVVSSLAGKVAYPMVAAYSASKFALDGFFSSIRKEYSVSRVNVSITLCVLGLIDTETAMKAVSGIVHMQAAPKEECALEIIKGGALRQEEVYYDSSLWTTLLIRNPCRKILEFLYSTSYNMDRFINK
The nature of test [2]: Selectivity ratio of IC50 for human recombinant 11beta-HSD2 to IC50 for human recombinant 11beta-HSD1.
In test [3] the target is T2, 11-beta-hydroxysteroid dehydrogenase type 2 (Homo sapiens, UniProt P80365).
T2 sequence (P80365 whole entry): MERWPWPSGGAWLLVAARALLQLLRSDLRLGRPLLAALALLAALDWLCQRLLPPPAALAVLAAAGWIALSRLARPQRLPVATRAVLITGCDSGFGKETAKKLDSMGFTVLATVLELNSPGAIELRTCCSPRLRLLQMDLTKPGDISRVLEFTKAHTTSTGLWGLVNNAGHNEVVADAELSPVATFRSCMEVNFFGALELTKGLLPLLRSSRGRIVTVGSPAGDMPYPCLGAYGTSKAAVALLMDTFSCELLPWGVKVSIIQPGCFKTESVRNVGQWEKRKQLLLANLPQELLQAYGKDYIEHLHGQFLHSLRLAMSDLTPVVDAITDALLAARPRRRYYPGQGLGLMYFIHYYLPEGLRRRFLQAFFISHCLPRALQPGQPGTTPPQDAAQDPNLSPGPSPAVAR
Nature of the test: Inhibition of human recombinant 11beta-HSD2 expressed in HEK293 cells assessed as conversion of [1,2,6,7-3H]-cortisol to cortisone by scintillation counting. The class given is cell-based.

Test [4] deals with T1, 11-beta-hydroxysteroid dehydrogenase 1. Nature of the test: Inhibition of human recombinant 11beta-HSD1 expressed in HEK293 cells assessed as residual conversion of [1,2-3H]-cortisone to cortisol at 0.2 uM by scintillation counting. It counts as cell-based. Summed up:
(§1)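 HEK-293 cells transfected with pcDNA3 encoding human enzyme carrying C-terminal FLAG tag. Compounds diluted from DMSO stocks, used immediately, screened at final 200 nM. Reactions stopped with methanol containing 2 mM unlabeled cortisone and cortisol. Steroids separated by TLC, then scintillation counting; readout is residual substrate conversion.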
Target sequence in this assay (P28845 whole entry, looked up): as the sequence (P28845 whole entry) above

Test [5] addresses T3, 11-beta-hydroxysteroid dehydrogenase type 2 (Homo sapiens) (UniProt P80365).
T3 sequence (whole entry): T2 sequence (P80365 whole entry)
In words: Inhibition of human recombinant 11beta-HSD2 expressed in HEK293 cells assessed as residual conversion of [1,2,6,7-3H]-cortisol to cortisone at 0.2 uM by scintillation counting. The class given is cell-based. The method in brief: as §1

pIC50: −log10 of the molar value.

One may read the pIC50 as the negative decadic logarithm of the IC50, by convention in mol/L. Regarding `CC1(C)[C@@H](O)CC[C@]2(C)[C@H]3C(=O)C=C4[C@@H]5C[C@@](C)(C(=O)NO)CC[C@]5(C)CC[C@@]4(C)[C@]3(C)CC[C@@H]12`, the pIC50 in test [1] was 5.94.
Regarding `CO/N=C1\CC[C@]2(C)[C@H]3C(=O)C=C4[C@@H]5C[C@@](C)(C(=O)O)CC[C@]5(C)CC[C@@]4(C)[C@]3(C)CC[C@H]2C1(C)C`, in test [1], the pIC50 was 5.82.
As for `CONC(=O)[C@@]1(C)CC[C@]2(C)CC[C@]3(C)C(=CC(=O)[C@@H]4[C@@]5(C)CC[C@H](O)C(C)(C)[C@@H]5CC[C@]43C)[C@@H]2C1`, the pIC50 in test [1] is 6.03; in test [3] it was 5.67. In addition, the Ratio in test [2] is 0.4.
Take `CC(=O)O[C@H]1CC[C@]2(C)[C@H]3C(=O)C=C4[C@@H]5C[C@@](C)(C(=O)NO)CC[C@]5(C)CC[C@@]4(C)[C@]3(C)CC[C@H]2C1(C)C`: the pIC50 in test [1] was 6.20.
For `CON(C)C(=O)[C@@]1(C)CC[C@]2(C)CC[C@]3(C)C(=CC(=O)[C@@H]4[C@@]5(C)CC[C@H](OC(C)=O)C(C)(C)[C@@H]5CC[C@]43C)[C@@H]2C1`, the Activity in test [4] was 95%; in test [5], 72%.
With `CON[C@H]1CC[C@]2(C)[C@H]3C(=O)C=C4[C@@H]5C[C@@](C)(C(=O)O)CC[C@]5(C)CC[C@@]4(C)[C@]3(C)CC[C@H]2C1(C)C`, the Activity in test [4] was 33%; in test [5], 2%. In addition, the negative logarithm of the IC50 (pIC50) was 7.37 in test [1] and 7.84 in test [3].
As to `CN(O)C(=O)[C@@]1(C)CC[C@]2(C)CC[C@]3(C)C(=CC(=O)[C@@H]4[C@@]5(C)CC[C@H](O)C(C)(C)[C@@H]5CC[C@]43C)[C@@H]2C1`, the Activity in test [4] was 71%; in test [5], 7%.
Regarding `CC1(C)C(=O)CC[C@]2(C)[C@H]3C(=O)C=C4[C@@H]5C[C@@](C)(C(=O)O)CC[C@]5(C)CC[C@@]4(C)[C@]3(C)CC[C@@H]12`, the pIC50 in test [1] is 6.21.
With `CC(=O)N[C@H]1CC[C@]2(C)[C@H]3C(=O)C=C4[C@@H]5C[C@@](C)(C(=O)N(C)O)CC[C@]5(C)CC[C@@]4(C)[C@]3(C)CC[C@H]2C1(C)C`, the results for the Activity in test [4] and in test [5] were 72% and 4%, respectively.
Turning to `CON[C@@H]1CC[C@]2(C)[C@H]3C(=O)C=C4[C@@H]5C[C@@](C)(C(=O)O)CC[C@]5(C)CC[C@@]4(C)[C@]3(C)CC[C@H]2C1(C)C`, the Activity in test [4] was 43%; in test [5], 5%. In addition, the figures for the pIC50 in test [1] and in test [3] were 7.21 and 8.31, respectively.
For `C=CCONC(=O)[C@@]1(C)CC[C@]2(C)CC[C@]3(C)C(=CC(=O)[C@@H]4[C@@]5(C)CC[C@H](OC(C)=O)C(C)(C)[C@@H]5CC[C@]43C)[C@@H]2C1`, the Activity in test [4] is 99%; in test [5] it was 84%.
For `CC(=O)O[C@H]1CC[C@]2(C)[C@H]3C(=O)C=C4[C@@H]5C[C@@](C)(C(=O)N(O)C(C)(C)C)CC[C@]5(C)CC[C@@]4(C)[C@]3(C)CC[C@H]2C1(C)C`, in that order: 86% and 85%.
For `CC1(C)[C@H](NS(C)(=O)=O)CC[C@]2(C)[C@H]3C(=O)C=C4[C@@H]5C[C@@](C)(C(=O)O)CC[C@]5(C)CC[C@@]4(C)[C@]3(C)CC[C@@H]12`, in that order: 32% and 4%.
The like results for `CN(O)C(=O)[C@@]1(C)CC[C@]2(C)CC[C@]3(C)C(=CC(=O)[C@@H]4[C@@]5(C)CC[C@H](NS(=O)(=O)C(F)(F)F)C(C)(C)[C@@H]5CC[C@]43C)[C@@H]2C1` were, in that order, 71% and 44%.
Consider `CC1(C)[C@@H](NS(=O)(=O)C(F)(F)F)CC[C@]2(C)[C@H]3C(=O)C=C4[C@@H]5C[C@@](C)(C(=O)O)CC[C@]5(C)CC[C@@]4(C)[C@]3(C)CC[C@@H]12`, for which the figures for the Activity in test [4] and in test [5] were 87% and 22%, respectively.
With `CC1(C)[C@@H](NS(C)(=O)=O)CC[C@]2(C)[C@H]3C(=O)C=C4[C@@H]5C[C@@](C)(C(=O)O)CC[C@]5(C)CC[C@@]4(C)[C@]3(C)CC[C@@H]12`, the results for the Activity in test [4] and in test [5] were 58% and 4%, respectively.
Regarding `CC(=O)N[C@H]1CC[C@]2(C)[C@H]3C(=O)C=C4[C@@H]5C[C@@](C)(C(=O)O)CC[C@]5(C)CC[C@@]4(C)[C@]3(C)CC[C@H]2C1(C)C`, the values for the pIC50 in test [1] and in test [3] were 6.08 and 6.34, respectively.
Turning to `CC1(C)[C@H](NS(=O)(=O)C(F)(F)F)CC[C@]2(C)[C@H]3C(=O)C=C4[C@@H]5C[C@@](C)(C(=O)O)CC[C@]5(C)CC[C@@]4(C)[C@]3(C)CC[C@@H]12`, the Activity was determined as 99% in test [4] and 50% in test [5].
For the compound `CON[C@H]1CC[C@]2(C)[C@H]3C(=O)C=C4[C@@H]5C[C@@](C)(C(=O)N(C)O)CC[C@]5(C)CC[C@@]4(C)[C@]3(C)CC[C@H]2C1(C)C`, the Activity worked out at 93% in test [4] and 30% in test [5].
For `CN(O)C(=O)[C@@]1(C)CC[C@]2(C)CC[C@]3(C)C(=CC(=O)[C@@H]4[C@@]5(C)CC[C@@H](NS(=O)(=O)C(F)(F)F)C(C)(C)[C@@H]5CC[C@]43C)[C@@H]2C1`, in that order: 88% and 82%.
